Source: PubChem
SENP1 inh – inhibitors of human SENP1 SUMO protease catalytic domain. Q9P0U3. recombinant SENP1 catalytic domain, CyPet-SUMO1-YPet FRET cleavage. inhibition, % at 10 µM. actives 0.21% (n = 360,000). AID 624204;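 active means inhibition at least 30% at 10 µM, raw YFP signal under a set limit, fluorescence ratio 0.5 to 1.5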;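 further: 0% = enzyme with DMSO and 100% = no enzyme wells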
Target sequence (Q9P0U3 419-644 limits assumed): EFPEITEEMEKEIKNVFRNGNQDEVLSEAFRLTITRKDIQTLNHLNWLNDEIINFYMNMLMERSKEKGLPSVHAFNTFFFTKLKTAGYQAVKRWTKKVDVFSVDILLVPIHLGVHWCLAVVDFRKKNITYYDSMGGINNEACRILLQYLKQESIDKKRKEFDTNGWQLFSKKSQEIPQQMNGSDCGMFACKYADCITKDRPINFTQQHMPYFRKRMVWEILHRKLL
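Material: hSENP1 catalytic domain, recombinant; medium: Tris pH 8 with BME, BSA, NP40 and catalase; compound: single concentration of 10 µM compound, 0.5% DMSO final; technique: FRET read of cyan and yellow fluorescence; timing: 50 min enzyme reaction, room temperature, light-protected; reagent: SFCypet-SUMO1-SFYpet substrate at 25 nM; control set: no-enzyme low, enzyme-DMSO high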
SENP6 inh – blocks the human protease SENP6. Q9GZR1. actives 1.8% (n = 330,000). inhibition, % at 10 µM. AID 2599. Recombinant SENP6 catalytic domain, aminoluciferin luminescence;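 active means inhibition above about 50% at the single tested dose, limit read from the data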;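 further: plate controls were DMSO wells with enzyme for no effect and DMSO wells lacking enzyme for full effect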
SENP8 block-1 – blocks the human protease SENP8; Q96LD8; purified SENP8, Z-RLRGG-aminoluciferin cleavage, luminescence; inhibition, % at 10 µM; actives 1.2% (n = 330,000); AID 2540; in the data active means inhibition above about 50%
Target sequence (Q96LD8 whole entry, looked up): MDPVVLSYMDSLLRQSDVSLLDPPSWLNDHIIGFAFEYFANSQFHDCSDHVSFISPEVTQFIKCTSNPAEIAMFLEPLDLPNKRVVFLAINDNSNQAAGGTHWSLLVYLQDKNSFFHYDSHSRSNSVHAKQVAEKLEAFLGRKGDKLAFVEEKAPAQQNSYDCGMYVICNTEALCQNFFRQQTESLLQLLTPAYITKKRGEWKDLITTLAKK
SENP8 block-2 – blocks human SENP8 cleavage of Nedd8 substrate | inhibition, % at 20 µM | actives 0.64% (n = 360,000) | recombinant SENP8, Nedd8 substrate fluorescence | Q96LD8; in the data active means inhibition mostly above about 40%, no sharp cut-off; inactive means mostly below about 27%
SENP7 inh – inhibitors of human SENP7 protease; Q9BQF6; recombinant SENP7, Z-RLRGG-aminoluciferin luminescence, 40 min; inhibition, % at 5 µM; actives 1.5% (n = 330,000); AID 434973;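 active means inhibition above about 50% at the single test dose, limit read from the data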;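 further: plate controls were DMSO with enzyme for no effect and no enzyme buffer wells for full effect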
Apaf1 inhib – human Apaf-1 inhibition | O14727 | reconstituted apoptosome caspase-3 activity, DEVD-Rh110 fluorescence | inhibition, % at 20 µM | actives 0.71% (n = 330,000); active means inhibition of at least 40% at 20 µM;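 further: plate controls were DMSO wells for no effect and DEVD-CHO caspase inhibitor wells for full effect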
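Material: cell-free apoptosome with Apaf-1, procaspase-3 and caspase-9; Buffer or medium: Hepes pH 7.5 with detergent and BSA; Reagent: cytochrome c trigger plus (Z-DEVD)2-Rh110 caspase-3 substrate; Times: compound with Apaf-1, dATP, procaspase-3 30 min, then 50 min reaction, room temperature; Technique: Rh110 fluorescence intensity.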
SENP8 conf-1 – human SENP8 inhibition, confirmed; AID 488912; actives 40% (n = 6,200); Recombinant SENP8, Z-RLRGG-aminoluciferin luminescence, 60 min; inhibition, % at 12.5 µM; shares compounds with SENP7 inh;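 active means mean inhibition across replicates above about 50%, limit read from the data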
SENP6 conf – confirmation of human SENP6 protease inhibitors; AID 488915; inhibition, % at 12.5 µM; actives 58% (n = 6,200); shares compounds with SENP7 inh; recombinant SENP6, Z-RLRGG-aminoluciferin luminescence
SENP7 confirm – human SENP7 inhibition, confirmed | actives 69% (n = 6,200) | shares compounds with SENP7 inh | AID 488917 | inhibition, % at 12.5 µM | recombinant SENP7, Z-RLRGG-aminoluciferin luminescence, 40 min
Casp3 select – selectivity test for SENP inhibitors: human caspase-3 inhibition | inhibition, % at 12.5 µM | shares compounds with SENP7 inh | actives 60% (n = 6,200) | purified caspase-3, Z-DEVD-aminoluciferin luminescence, 60 min | AID 488918;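 active means mean inhibition above about 50%, limit read from the data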;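 further: plate controls were enzyme with DMSO for no effect and wells without caspase-3 for full effect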
SENP luc ctr – interferes with luciferase luminescence in SENP counter-screen | inhibition, % at 12.5 µM | Pre-incubated SENP8/Z-RLRGG-aminoluciferin, luciferase luminescence interference | AID 488919 | shares compounds with SENP7 inh | actives 39% (n = 6,200);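 active means mean inhibition above about 50% when retested at one dose, limit read from the data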;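 further: plate controls were DMSO wells with completed reaction for no effect and substrate without enzyme for full effect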
Apaf-1 inh conf – confirmation of Apaf-1 inhibitors; shares compounds with Apaf1 inhib; reconstituted apoptosome, caspase-3 DEVD-Rh110 fluorescence; inhibition, % at 20 µM; actives 25% (n = 1,800); AID 504614;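 active means mean inhibition of at least 40% at 20 µM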;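 further: plate controls were DMSO wells for no effect and DEVD-CHO caspase inhibitor control wells for full effect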
Rh110 quench – counter-screen for Apaf-1 inhibitors: fluorescence interference; shares compounds with Apaf1 inhib; Rh110 fluorescence interference, quenched caspase reaction; activation (fluorescence interference), % at 20 µM; 1,800 tested, under 10 active; AID 504615;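 active means signal rise of 40% or more at 20 µM, treated as a fluorescence artifact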
SENP8 conf-2 – SENP8 (human) inhibition, single concentration confirmation. purified SENP8, Nedd8-AMC/pro-Nedd8 cleavage fluorescence, 30 min. inhibition, % at 25 µM. actives 15% (n = 1,400). AID 624319. shares compounds with SENP8 block-2; in the data active means inhibition mostly above about 39%, no sharp cut-off; inactive means mostly below about 34%
* hit, by the source's call. Hits are enriched below; roughly 2.9% of the tested compounds scored in any of these assays.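 How the source made its calls, unless noted: active means mean inhibition above about 50% in the one-dose retest (limit read from the data); inactive means the rest.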

How did COC(=O)c1[nH]c(=O)c2ccccc2c1O do in these assays?
SENP1 inh: 1; SENP6 inh: 64*; SENP8 block-1: 52*; SENP8 block-2: 41*; SENP7 inh: 17; Apaf1 inhib: 91*; SENP8 conf-1: -9; SENP6 conf: 13; SENP7 confirm: -7; Casp3 select: 5; SENP luc ctr: -10; SENP8 conf-2: -32

Results for S=c1[nH]c2cc(Cl)c3cccnc3c2o1 ?
SENP1 inh: 3; SENP6 inh: 10; SENP8 block-1: 5; SENP8 block-2: -7; SENP7 inh: 8; Apaf1 inhib: 46*; Apaf-1 inh conf: 26; Rh110 quench: 1

Results for CCOc1ccc(-n2nc3ccc(N)cc3n2)cc1 ?
SENP1 inh: -33; SENP6 inh: 86*; SENP8 block-1: 79*; SENP8 block-2: -429; SENP7 inh: 41; Apaf1 inhib: 84*; SENP8 conf-1: 85*; SENP6 conf: 45; SENP7 confirm: 1; Casp3 select: 2; SENP luc ctr: 66*; Apaf-1 inh conf: 24; Rh110 quench: 2

What do the screens show for `CC1=NN(c2ccc(F)cc2)C(=O)C1C(c1cccc(O)c1)c1c(C)[nH]n(-c2ccc(F)cc2)c1=O` (stereo unspecified)?
SENP1 inh: 2; SENP6 inh: 23; SENP8 block-1: 27; SENP8 block-2: 90*; SENP7 inh: 58*; Apaf1 inhib: 91*; SENP8 conf-1: -17; SENP6 conf: 19; SENP7 confirm: 6; Casp3 select: -2; SENP luc ctr: -1; Apaf-1 inh conf: 20; Rh110 quench: -4; SENP8 conf-2: 52*

What do the screens show for `O=C(Nc1ccc(F)cc1)C(c1ccncc1)N1CCN(CC(=O)N2CCCC2)CC1` (stereo unspecified)?
SENP1 inh: -2; SENP8 block-2: 18

How did Cc1ccc(-c2csc(NC(=O)c3cccc(S(=O)(=O)N4CCN(C)CC4)c3)n2)cc1 do in these assays?
SENP1 inh: 3; SENP6 inh: -11; SENP8 block-1: -2; SENP8 block-2: -43; SENP7 inh: 4; Apaf1 inhib: 4

How did CCN(CC)CCNC(=O)c1ccc(NC(=O)Nc2cccc3ccccc23)cc1 do in these assays?
SENP1 inh: 1; SENP6 inh: -27; SENP8 block-1: -13; SENP8 block-2: -24; SENP7 inh: -4; Apaf1 inhib: 8
